Legend:
Prostaglandin E synthase [1] = molecular target: T1, Prostaglandin E synthase (Homo sapiens, UniProt O14684); assay: Inhibition of recombinant human mPGES-1 expressed in CHO cells assessed as reduction in PGE2 formation using PGH2 a substrate preincubated for 10 mins followed by substrate addition measured after 1 min; assay type: cell-based
T1 sequence (O14684 whole entry): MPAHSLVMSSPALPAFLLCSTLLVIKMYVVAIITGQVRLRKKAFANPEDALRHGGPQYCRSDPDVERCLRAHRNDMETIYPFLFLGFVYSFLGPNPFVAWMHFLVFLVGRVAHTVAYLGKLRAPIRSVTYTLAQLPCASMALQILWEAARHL
In short: (§1)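 mPGES-1 enzyme inhibition. % inhibition values are means of two experiments in duplicate. IC50 values were derived from graphs of at least two experiments in duplicate.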

Prostaglandin E synthase [2] = molecular target: T1, Prostaglandin E synthase; assay: Inhibition of mPGES-1 in human A549 cells assessed as decrease in IL1beta induced PGE2 release preincubated for 30 mins followed by IL-1beta addition after 16 to 20 hrs by HTRF method; assay type: cell-based
[3] = molecular target: T2, Prostaglandin E synthase (Homo sapiens) (UniProt O14684); assay: Inhibition of recombinant human mPGES-1 expressed in CHO cells assessed as reduction in PGE2 formation at 1 uM using PGH2 a substrate preincubated for 10 mins followed by substrate addition measured after 1 min relative to control; assay type: cell-based; in short: as §1
T2 sequence (whole entry): T1 sequence (O14684 whole entry)

[4] = molecular target: T2, Prostaglandin E synthase (Homo sapiens); assay: Inhibition of recombinant human mPGES-1 expressed in CHO cells assessed as reduction in PGE2 formation at 10 uM using PGH2 a substrate preincubated for 10 mins followed by substrate addition measured after 1 min relative to control; assay type: cell-based; in short: as §1
[5] = molecular target: Prostaglandin G/H synthase 1 (Homo sapiens, UniProt P23219); assay: Inhibition of COX1 in human U937 cells assessed as decrease in PGE2 release using arachidonic acid as substrate preincubated for 15 mins followed by arachidonic acid addition measured after 5 mins; assay type: cell-based
Sequence of Prostaglandin G/H synthase 1 (P23219 whole entry): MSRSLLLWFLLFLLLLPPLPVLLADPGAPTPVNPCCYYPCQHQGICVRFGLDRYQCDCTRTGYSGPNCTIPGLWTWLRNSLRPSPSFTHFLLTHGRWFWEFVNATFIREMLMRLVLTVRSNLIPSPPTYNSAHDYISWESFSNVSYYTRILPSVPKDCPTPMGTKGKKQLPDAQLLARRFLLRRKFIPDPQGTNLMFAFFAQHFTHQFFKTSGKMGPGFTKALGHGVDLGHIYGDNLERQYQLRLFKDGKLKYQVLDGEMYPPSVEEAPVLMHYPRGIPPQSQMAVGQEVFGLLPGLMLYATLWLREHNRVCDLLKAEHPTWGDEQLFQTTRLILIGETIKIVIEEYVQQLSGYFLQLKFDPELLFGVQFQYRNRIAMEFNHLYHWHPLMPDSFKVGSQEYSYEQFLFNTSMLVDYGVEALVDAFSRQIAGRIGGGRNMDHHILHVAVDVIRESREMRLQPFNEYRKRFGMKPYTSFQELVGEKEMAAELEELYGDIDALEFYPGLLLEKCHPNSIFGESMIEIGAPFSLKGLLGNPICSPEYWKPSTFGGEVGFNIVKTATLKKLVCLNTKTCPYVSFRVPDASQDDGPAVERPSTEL

[6] = molecular target: T3, Prostaglandin G/H synthase 2 (Homo sapiens, UniProt P35354); assay: Inhibition of recombinant human N-terminal His-tagged COX2 expressed in baculovirus infected Sf21 insect cells assessed as decrease in PGE2 release using arachidonic acid as substrate preincubated for 15 mins followed by arachidonic acid addition measured after 5 mins
T3 sequence (P35354 whole entry): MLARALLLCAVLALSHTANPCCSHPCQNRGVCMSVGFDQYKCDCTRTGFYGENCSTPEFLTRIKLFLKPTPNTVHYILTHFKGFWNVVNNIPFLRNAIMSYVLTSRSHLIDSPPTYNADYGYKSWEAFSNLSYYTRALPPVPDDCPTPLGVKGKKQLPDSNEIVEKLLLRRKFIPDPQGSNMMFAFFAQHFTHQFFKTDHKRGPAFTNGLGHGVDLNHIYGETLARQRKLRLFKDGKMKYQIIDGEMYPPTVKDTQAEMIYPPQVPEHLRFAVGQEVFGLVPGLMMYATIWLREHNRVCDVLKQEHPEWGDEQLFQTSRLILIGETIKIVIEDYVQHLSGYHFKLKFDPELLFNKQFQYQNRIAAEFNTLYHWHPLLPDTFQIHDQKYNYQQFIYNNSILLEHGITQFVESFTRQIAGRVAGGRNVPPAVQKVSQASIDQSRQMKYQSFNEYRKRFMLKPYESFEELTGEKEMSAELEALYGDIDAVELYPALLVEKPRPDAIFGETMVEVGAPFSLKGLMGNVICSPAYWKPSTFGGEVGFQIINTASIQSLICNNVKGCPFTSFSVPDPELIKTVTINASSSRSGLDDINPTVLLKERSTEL

[7] = Metabolic stability in human liver microsomes assessed as parent compound remaining at 1 uM after 60 mins in presence of NADPH by LC/MS/MS analysis; assay type: ADME, microsome; settings: read-out: Stability
In short: (§2)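 Compound at 1.0 µM was incubated with liver microsomes (1.0 mg/mL protein) at 37 °C for 60 min. Samples were analysed by LC/MS/MS as % parent remaining. Run in triplicate.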

[8] = Metabolic stability in rat liver microsomes assessed as parent compound remaining at 1 uM after 60 mins in presence of NADPH by LC/MS/MS analysis; assay type: ADME, microsome; settings: read-out: Stability; in short: as §2
[9] = Metabolic stability in Guinea pig liver microsomes assessed as parent compound remaining at 1 uM after 60 mins in presence of NADPH by LC/MS/MS analysis; assay type: ADME, Cavia porcellus, microsome; settings: read-out: Stability; in short: as §2
CYP2D6 = CYP2D6 (Homo sapiens, UniProt P10635); assay: Inhibition of CYP2D6 in human liver microsomes at 10 uM measured after 20 mins in presence of NADPH by LC/MS/MS analysis relative to control; assay type: ADME; settings: liver microsomes
Sequence of CYP2D6 (P10635 whole entry, canonical isoform): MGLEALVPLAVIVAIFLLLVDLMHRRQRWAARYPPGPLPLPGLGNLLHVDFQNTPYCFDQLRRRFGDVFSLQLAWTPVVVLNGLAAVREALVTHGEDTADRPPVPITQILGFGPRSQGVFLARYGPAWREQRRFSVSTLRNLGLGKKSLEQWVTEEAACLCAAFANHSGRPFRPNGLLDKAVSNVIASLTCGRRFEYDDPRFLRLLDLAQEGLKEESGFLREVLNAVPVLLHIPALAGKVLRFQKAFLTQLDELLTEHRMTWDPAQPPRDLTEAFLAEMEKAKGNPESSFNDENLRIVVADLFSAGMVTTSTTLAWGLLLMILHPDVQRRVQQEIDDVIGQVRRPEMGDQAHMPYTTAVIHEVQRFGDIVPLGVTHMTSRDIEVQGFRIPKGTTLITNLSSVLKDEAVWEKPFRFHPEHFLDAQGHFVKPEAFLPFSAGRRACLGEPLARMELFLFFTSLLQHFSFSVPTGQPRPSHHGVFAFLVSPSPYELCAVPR
In short: (§3)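 CYP isoforms 1A2, 2D6, 3A4, 2C9 and 2C19 were tested at 1 and 10 µM. Results are % inhibition compared with a no-inhibitor control, run in triplicate.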

CYP3A4 = CYP3A4 (Homo sapiens, UniProt P08684); assay: Inhibition of CYP3A4 in human liver microsomes at 10 uM measured after 20 mins in presence of NADPH by LC/MS/MS analysis relative to control; assay type: ADME; in short: as §3
Sequence of CYP3A4 (P08684 whole entry): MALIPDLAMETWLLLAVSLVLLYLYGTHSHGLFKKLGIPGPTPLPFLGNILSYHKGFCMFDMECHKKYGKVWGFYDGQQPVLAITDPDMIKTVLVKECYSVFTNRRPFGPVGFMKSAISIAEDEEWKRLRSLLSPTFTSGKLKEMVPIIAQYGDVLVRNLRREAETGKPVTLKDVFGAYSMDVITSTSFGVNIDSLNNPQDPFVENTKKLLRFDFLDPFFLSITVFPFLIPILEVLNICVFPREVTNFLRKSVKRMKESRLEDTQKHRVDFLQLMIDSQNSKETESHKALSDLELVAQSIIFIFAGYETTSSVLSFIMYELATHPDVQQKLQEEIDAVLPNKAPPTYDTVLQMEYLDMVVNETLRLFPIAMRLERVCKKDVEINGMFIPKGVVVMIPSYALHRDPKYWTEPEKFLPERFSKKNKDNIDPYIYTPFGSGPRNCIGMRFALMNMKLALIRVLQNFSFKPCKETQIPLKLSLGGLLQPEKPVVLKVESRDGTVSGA

CYP2C9 = CYP2C9 (Homo sapiens, UniProt P11712); assay: Inhibition of CYP2C9 in human liver microsomes at 10 uM measured after 20 mins in presence of NADPH by LC/MS/MS analysis relative to control; assay type: ADME; in short: as §3
Sequence of CYP2C9 (P11712 whole entry): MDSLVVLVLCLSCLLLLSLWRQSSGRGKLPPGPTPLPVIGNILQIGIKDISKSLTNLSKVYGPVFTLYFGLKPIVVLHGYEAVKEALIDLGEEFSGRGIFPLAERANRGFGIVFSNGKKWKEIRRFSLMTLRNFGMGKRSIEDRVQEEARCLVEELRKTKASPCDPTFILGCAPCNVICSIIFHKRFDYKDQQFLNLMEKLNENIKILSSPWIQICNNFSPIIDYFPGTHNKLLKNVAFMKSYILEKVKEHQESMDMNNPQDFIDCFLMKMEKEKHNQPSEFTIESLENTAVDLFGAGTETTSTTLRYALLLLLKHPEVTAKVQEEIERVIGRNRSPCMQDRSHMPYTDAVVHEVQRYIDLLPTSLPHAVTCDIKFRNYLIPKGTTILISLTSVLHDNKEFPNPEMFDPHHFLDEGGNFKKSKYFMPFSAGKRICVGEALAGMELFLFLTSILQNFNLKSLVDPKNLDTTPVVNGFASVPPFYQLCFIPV

Cytochrome P450 2C19 = Cytochrome P450 2C19 (Homo sapiens, UniProt P33261); assay: Inhibition of CYP2C19 in human liver microsomes at 1 uM measured after 40 mins in presence of NADPH by LC/MS/MS analysis; assay type: ADME; in short: as §3
Sequence of Cytochrome P450 2C19 (P33261 whole entry): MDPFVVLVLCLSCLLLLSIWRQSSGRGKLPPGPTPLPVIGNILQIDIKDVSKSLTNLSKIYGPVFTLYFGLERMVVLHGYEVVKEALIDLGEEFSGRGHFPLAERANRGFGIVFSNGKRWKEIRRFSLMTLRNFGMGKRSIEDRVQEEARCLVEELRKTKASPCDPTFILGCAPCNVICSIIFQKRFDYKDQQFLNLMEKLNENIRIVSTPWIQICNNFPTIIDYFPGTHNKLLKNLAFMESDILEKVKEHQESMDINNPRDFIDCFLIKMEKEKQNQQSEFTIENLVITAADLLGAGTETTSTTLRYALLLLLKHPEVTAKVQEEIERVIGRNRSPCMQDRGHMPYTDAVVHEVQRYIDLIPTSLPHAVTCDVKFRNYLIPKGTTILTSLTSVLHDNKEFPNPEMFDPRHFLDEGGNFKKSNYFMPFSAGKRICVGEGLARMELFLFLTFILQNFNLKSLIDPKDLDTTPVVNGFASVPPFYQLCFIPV

COX2 [10] = molecular target: T4, COX2 (Homo sapiens, UniProt P35354); assay: Inhibition of recombinant human N-terminal His-tagged COX2 expressed in baculovirus infected Sf21 insect cells assessed as decrease in PGE2 release at 1 uM using arachidonic acid as substrate preincubated for 15 mins followed by arachidonic acid addition measured after 5 mins relative to control; settings: probe arachidonic acid
T4 sequence (P35354 whole entry): T3 sequence (P35354 whole entry)

COX2 [11] = molecular target: T4, COX2; assay: Inhibition of recombinant human N-terminal His-tagged COX2 expressed in baculovirus infected Sf21 insect cells assessed as decrease in PGE2 release at 10 uM using arachidonic acid as substrate preincubated for 15 mins followed by arachidonic acid addition measured after 5 mins relative to control; settings: probe arachidonic acid
Cytochrome P450 1A2 = molecular target: T5, Cytochrome P450 1A2 (Homo sapiens, UniProt P05177); assay: Inhibition of CYP1A2 in human liver microsomes at 1 uM measured after 20 mins in presence of NADPH by LC/MS/MS analysis; assay type: ADME; in short: as §3
T5 sequence (P05177 whole entry): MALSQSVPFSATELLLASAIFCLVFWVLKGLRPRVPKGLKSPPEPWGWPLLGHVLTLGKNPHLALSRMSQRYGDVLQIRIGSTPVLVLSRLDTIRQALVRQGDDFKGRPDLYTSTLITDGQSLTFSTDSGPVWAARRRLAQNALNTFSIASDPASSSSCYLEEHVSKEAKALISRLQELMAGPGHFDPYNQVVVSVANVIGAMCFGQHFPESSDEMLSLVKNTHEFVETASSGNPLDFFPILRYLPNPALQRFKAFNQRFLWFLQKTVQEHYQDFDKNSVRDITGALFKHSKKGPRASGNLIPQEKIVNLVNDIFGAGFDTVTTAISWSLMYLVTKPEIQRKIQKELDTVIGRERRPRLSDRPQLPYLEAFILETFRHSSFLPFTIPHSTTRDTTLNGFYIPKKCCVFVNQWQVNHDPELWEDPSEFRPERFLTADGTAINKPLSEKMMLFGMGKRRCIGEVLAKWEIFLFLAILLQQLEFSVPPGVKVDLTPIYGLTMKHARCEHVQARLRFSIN

Cytochrome P450 2D6 = Cytochrome P450 2D6 (Homo sapiens, UniProt P10635); assay: Inhibition of CYP2D6 in human liver microsomes at 1 uM measured after 20 mins in presence of NADPH by LC/MS/MS analysis; assay type: ADME; in short: as §3
Sequence of Cytochrome P450 2D6 (P10635 whole entry): as the sequence (P10635 whole entry, canonical isoform) above

Cytochrome P450 3A4 = Cytochrome P450 3A4 (Homo sapiens, UniProt P08684); assay: Inhibition of CYP3A4 in human liver microsomes at 1 uM measured after 20 mins in presence of NADPH by LC/MS/MS analysis; assay type: ADME; in short: as §3
Sequence of Cytochrome P450 3A4 (P08684 whole entry): as the sequence (P08684 whole entry) above

Cytochrome P450 2C9 = Cytochrome P450 2C9 (Homo sapiens, UniProt P11712); assay: Inhibition of CYP2C9 in human liver microsomes at 1 uM measured after 20 mins in presence of NADPH by LC/MS/MS analysis; assay type: ADME; in short: as §3
Sequence of Cytochrome P450 2C9 (P11712 whole entry): as the sequence (P11712 whole entry) above

| SMILES | IC50 (Prostaglandin E synthase [1]) [nM] | IC50 (Prostaglandin E synthase [2]) [nM] | inhibition [3] [%] | inhibition [4] [%] | further results |
| --- | --- | --- | --- | --- | --- |
| CC1(C)Oc2cc(C#Cc3cc(F)ccc3C(F)(F)F)ccc2-c2[nH]c(-c3c(F)cccc3Cl)nc21 | 21 | 706 |  |  |  |
| CC1(C)Oc2cc(Br)ccc2-c2[nH]c(-c3c(Br)cccc3Br)nc21 | 710 |  | 68.6 | 92 |  |
| CC1(C)Oc2cc(C(=O)Nc3ccc(C(F)(F)F)cc3)ccc2-c2[nH]c(-c3c(F)cccc3Cl)nc21 | 252 |  | 86.7 | 92.9 |  |
| CC1(C)Oc2cc(Cl)ccc2-c2[nH]c(-c3c(Br)cccc3Br)nc21 | 325 |  | 74 | 89 |  |
| CC1(C)Oc2cc(-c3ccc(C(F)(F)F)cc3)ccc2-c2[nH]c(-c3c(F)cccc3Cl)nc21 | 191 |  | 81.4 | 83.3 |  |
| CC1(C)Oc2cc(-c3cccc(C(F)(F)F)c3)ccc2-c2[nH]c(-c3c(F)cccc3Cl)nc21 | 92.9 | 616 | 91.4 | 94.6 | IC50 [5]: 8350 nM; IC50 [6]: > 10000 nM; remaining at 1 h, 1 µM [7]: 89%; remaining at 1 h, 1 µM [8]: 99%; remaining at 1 h, 1 µM [9]: 93%; inhibition at 20 min, 10 µM (CYP2D6): 56%; inhibition at 20 min, 10 µM (CYP3A4): 37%; inhibition at 20 min, 10 µM (CYP2C9): 35%; inhibition (INH) (Cytochrome P450 2C19): Not Active; inhibition at 5 min, 1 µM (COX2 [10]): 2.65%; inhibition at 5 min, 10 µM (COX2 [11]): 27.4%; inhibition (INH) (Cytochrome P450 1A2): Not Active; inhibition (INH) (Cytochrome P450 2D6): Not Active; inhibition (INH) (Cytochrome P450 3A4): Not Active; inhibition (INH) (Cytochrome P450 2C9): Not Active |
| CC1(C)Oc2cc(C#Cc3ccccc3C(F)(F)F)ccc2-c2[nH]c(-c3c(F)cccc3Cl)nc21 | 15.6 | 693 |  |  |  |
| CC1(C)Oc2cc(C#Cc3ccc(Cl)cc3C(F)(F)F)ccc2-c2nc(-c3c(F)cccc3Cl)[nH]c21 | 7.76 | 2830 |  |  |  |
| CC1(C)Oc2cc(C#Cc3cc(Cl)ccc3Cl)ccc2-c2nc(-c3c(C#N)cccc3C#N)[nH]c21 | 12.7 | 2320 |  |  |  |
| CC1(C)Oc2cc(C#Cc3c(F)cccc3C(F)(F)F)ccc2-c2[nH]c(-c3c(F)cccc3Cl)nc21 | 12.3 | 691 |  |  |  |
| CC1(C)Oc2cc(C(=O)Nc3ccc(Cl)c(F)c3)ccc2-c2[nH]c(-c3c(F)cccc3Cl)nc21 | 187 |  | 83.5 | 84.5 |  |
| CC1(C)Oc2cc(C#Cc3cc(C(F)(F)F)ccc3Cl)ccc2-c2nc(-c3c(C#N)cccc3C#N)[nH]c21 | 3.89 | 1200 |  |  |  |
| CC1(C)Oc2cc(C#Cc3ccccc3C(F)(F)F)ccc2-c2nc(-c3c(C#N)cccc3C#N)[nH]c21 | 15.9 | 298 |  |  | remaining at 1 h, 1 µM [7]: 81%; remaining at 1 h, 1 µM [9]: 100%; inhibition at 20 min, 10 µM (CYP2D6): 29%; inhibition at 20 min, 10 µM (CYP3A4): 24%; inhibition at 20 min, 10 µM (CYP2C9): 32%; inhibition (INH) (Cytochrome P450 2C19): Not Active; inhibition (INH) (Cytochrome P450 1A2): Not Active; inhibition (INH) (Cytochrome P450 2D6): Not Active; inhibition (INH) (Cytochrome P450 3A4): Not Active; inhibition (INH) (Cytochrome P450 2C9): Not Active |
| CC1(C)Oc2cc(C#Cc3c(F)cccc3C(F)(F)F)ccc2-c2nc(-c3c(C#N)cccc3C#N)[nH]c21 | 12.7 | 836 |  |  |  |
| CC1(C)Oc2cc(C#Cc3ccccc3)ccc2-c2[nH]c(-c3c(C#N)cccc3C#N)nc21 | 24.8 | 984 |  |  |  |
| CC1(C)Oc2cc(C#Cc3cc(Cl)ccc3Cl)ccc2-c2[nH]c(-c3c(F)cccc3Cl)nc21 | 9.3 | 1420 |  |  |  |
| CC1(C)Oc2cc(C#Cc3ccccc3OC(F)(F)F)ccc2-c2[nH]c(-c3c(F)cccc3Cl)nc21 | 19.9 | 578 |  |  |  |
| CC1(C)Oc2cc(C#Cc3cc(C(F)(F)F)ccc3F)ccc2-c2nc(-c3c(F)cccc3Cl)[nH]c21 | 25 | 461 |  |  |  |
| CC1(C)Oc2cc(C#Cc3ccc(F)c(C(F)(F)F)c3)ccc2-c2nc(-c3c(F)cccc3Cl)[nH]c21 | 29.6 | 1250 |  |  |  |
| CC1(C)Oc2cc(I)ccc2-c2[nH]c(-c3c(F)cccc3Cl)nc21 |  |  | 44.3 | 84.2 |  |
| CC1(C)Oc2cc(-c3nc4ccccc4[nH]3)ccc2-c2nc(-c3c(F)cccc3Cl)[nH]c21 |  |  | 12.2 | 75.5 |  |
| CC1(C)Oc2cc(C#Cc3ccccc3OC(F)(F)F)ccc2-c2[nH]c(-c3c(C#N)cccc3C#N)nc21 | 11.8 | 267 |  |  |  |
